For orientation: Cmax means the maximum level reached in the sampled fluid or tissue. The term IC50 denotes the point on the concentration scale where inhibition reaches its midpoint. Read a high IC50 as lower potency. A word on the bioavailability: it is dose-corrected exposure relative to a reference, in per cent. In general, AUC refers to concentration integrated over time. Low readings indicate less exposure, high ones more exposure.

The results in this text go back to ChEMBL document CHEMBL4330143, “Maximizing ER-α Degradation Maximizes Activity in a Tamoxifen-Resistant Breast Cancer Model: Identification of GDC-0927” (ACS Med Chem Lett, 2019).

Data set [1] in a line: Unbound Cmax in nude mouse xenografted with tamoxifen-resistant human MCF7 cells at 100 mg/kg, po daily for 28 days measured on day 28 post last dose. Type of data set: ADME, organism-based. To be noted: in vivo, 672 h. The method in brief:
(§1)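 Tamoxifen-resistant MCF-7 xenograft mice carrying subcutaneous 0.72 mg estradiol pellets. Plasma pharmacokinetics sampled on day 28 of the study, at take-down.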

A short description of data set [2]: Cmax in nude mouse xenografted with tamoxifen-resistant human MCF7 cells at 100 mg/kg, po daily for 28 days measured on day 28 post last dose. The following applies: in vivo. On the set-up: dose 100 mg/kg, route oral. It counts as ADME, organism-based. The method in brief: as §1
(In xenograft studies the graft and the host belong to different species.)

For data set [3], the target named is T1, Glucocorticoid receptor (Homo sapiens) (UniProt P04150).
T1 sequence (whole entry): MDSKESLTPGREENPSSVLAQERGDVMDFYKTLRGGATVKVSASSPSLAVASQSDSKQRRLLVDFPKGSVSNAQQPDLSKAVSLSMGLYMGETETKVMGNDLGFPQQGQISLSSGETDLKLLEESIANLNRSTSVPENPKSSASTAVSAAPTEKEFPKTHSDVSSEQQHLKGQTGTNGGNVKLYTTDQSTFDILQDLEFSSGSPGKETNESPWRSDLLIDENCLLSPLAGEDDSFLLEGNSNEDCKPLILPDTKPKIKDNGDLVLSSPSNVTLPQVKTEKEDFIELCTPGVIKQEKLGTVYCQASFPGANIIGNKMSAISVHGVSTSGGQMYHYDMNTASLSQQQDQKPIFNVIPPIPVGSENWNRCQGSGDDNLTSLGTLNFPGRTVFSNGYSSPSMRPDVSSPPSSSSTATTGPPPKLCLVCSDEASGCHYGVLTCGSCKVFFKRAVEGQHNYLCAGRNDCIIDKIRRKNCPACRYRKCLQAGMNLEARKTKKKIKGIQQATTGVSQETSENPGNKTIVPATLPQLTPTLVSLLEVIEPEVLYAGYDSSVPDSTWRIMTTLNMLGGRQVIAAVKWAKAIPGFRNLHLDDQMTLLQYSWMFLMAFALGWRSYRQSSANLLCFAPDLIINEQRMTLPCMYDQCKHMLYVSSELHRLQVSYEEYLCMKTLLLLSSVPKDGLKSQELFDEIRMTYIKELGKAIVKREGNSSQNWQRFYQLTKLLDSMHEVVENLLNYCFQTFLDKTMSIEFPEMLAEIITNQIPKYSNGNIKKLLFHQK
The data set is described as follows: Antagonist activity at GR (unknown origin) by transcriptional reporter assay.

Data set [4] concerns the target Voltage-gated inwardly rectifying potassium channel KCNH2 (Homo sapiens, UniProt Q12809). The experiment in a line: Inhibition of human ERG by patch clamp method. Background: In patch-clamp work, channel activity is measured electrically.
In another data set the test system is MCF7. The data set is described as follows: Antiproliferative activity against human MCF7 cells after 5 days by CellTiter-Glo assay. To be noted: MCF7, 120 h.
Data set [5] has as its target T2, Progesterone receptor (Homo sapiens) (UniProt P06401).
T2 sequence (whole entry): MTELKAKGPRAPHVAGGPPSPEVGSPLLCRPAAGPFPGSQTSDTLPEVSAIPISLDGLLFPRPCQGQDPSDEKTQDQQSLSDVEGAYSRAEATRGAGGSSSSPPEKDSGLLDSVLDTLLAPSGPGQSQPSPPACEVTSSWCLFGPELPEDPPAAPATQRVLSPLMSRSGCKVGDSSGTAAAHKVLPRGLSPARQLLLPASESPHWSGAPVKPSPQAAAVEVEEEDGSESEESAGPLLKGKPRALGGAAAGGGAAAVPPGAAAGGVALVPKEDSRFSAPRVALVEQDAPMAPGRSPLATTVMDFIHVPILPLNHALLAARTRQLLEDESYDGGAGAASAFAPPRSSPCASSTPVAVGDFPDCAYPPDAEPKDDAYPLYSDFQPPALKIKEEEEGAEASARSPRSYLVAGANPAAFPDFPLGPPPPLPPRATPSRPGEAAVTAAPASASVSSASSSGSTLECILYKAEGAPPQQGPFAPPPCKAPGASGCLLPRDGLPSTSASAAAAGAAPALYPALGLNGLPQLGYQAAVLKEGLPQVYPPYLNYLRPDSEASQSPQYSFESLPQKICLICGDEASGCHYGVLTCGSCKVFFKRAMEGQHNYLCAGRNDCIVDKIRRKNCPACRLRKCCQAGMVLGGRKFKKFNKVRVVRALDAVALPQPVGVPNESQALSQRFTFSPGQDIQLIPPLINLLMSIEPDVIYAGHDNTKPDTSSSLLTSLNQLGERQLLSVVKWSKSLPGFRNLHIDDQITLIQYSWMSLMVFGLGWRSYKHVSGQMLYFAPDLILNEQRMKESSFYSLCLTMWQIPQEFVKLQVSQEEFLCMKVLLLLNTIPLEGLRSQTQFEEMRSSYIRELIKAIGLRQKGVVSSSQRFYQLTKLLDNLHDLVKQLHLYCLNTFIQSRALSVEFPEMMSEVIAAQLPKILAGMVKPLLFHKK
The experiment in a line: Agonist activity at PR-A (unknown origin) by transcriptional reporter assay. (In a reporter assay the amount or activity of a reporter protein is the signal.)

For the next data set, the target named is Cytochrome P450 2D6 (Homo sapiens, UniProt P10635). The data set is described as follows: Competitive inhibition of CYP2D6 (unknown origin). It counts as ADME.
Sequence of Cytochrome P450 2D6 (P10635 whole entry): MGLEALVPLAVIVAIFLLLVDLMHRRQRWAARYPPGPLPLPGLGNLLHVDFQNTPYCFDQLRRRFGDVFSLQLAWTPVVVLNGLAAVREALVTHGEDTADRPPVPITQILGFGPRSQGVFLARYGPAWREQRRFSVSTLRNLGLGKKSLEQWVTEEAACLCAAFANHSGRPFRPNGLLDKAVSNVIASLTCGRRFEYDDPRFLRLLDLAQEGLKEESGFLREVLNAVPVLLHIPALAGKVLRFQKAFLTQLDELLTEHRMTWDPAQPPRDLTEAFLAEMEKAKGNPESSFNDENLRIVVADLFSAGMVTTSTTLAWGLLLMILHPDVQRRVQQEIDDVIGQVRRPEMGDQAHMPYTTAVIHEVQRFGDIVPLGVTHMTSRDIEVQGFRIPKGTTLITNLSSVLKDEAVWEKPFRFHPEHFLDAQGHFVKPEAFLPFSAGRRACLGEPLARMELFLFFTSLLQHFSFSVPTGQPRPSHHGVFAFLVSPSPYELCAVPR
A short description of data set [6]: Genotoxicity in Salmonella typhimurium TA100 by Ames test. To be noted: salmonella enterica subsp. enterica serovar […]. It counts as toxicity.
In another data set the target is Cytochrome P450 3A4 (Homo sapiens, UniProt P08684). The experiment in a line: Competitive inhibition of CYP3A4 (unknown origin). It counts as ADME.
Sequence of Cytochrome P450 3A4 (P08684 whole entry): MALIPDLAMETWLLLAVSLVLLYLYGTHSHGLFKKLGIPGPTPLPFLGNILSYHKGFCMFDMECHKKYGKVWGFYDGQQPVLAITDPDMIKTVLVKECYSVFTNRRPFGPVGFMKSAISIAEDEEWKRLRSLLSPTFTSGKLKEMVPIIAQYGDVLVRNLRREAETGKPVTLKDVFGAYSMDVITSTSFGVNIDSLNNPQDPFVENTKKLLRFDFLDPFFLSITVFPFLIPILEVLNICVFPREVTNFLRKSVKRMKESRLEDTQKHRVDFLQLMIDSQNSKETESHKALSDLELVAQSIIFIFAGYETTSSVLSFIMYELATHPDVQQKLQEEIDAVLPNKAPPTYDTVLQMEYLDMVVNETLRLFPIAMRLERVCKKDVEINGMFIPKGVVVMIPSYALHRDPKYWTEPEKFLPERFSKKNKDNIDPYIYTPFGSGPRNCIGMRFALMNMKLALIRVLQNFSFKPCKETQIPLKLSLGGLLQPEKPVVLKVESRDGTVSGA
Data set [7] in a line: Oral bioavailability in rat at 10 mg/kg daily for 3 days measured on day 3 post last dose. The following applies: in vivo. Type of data set: ADME, organism-based.
The target of another data set is T3, Cytochrome P450 1A2 (Homo sapiens, UniProt P05177).
T3 sequence (P05177 whole entry): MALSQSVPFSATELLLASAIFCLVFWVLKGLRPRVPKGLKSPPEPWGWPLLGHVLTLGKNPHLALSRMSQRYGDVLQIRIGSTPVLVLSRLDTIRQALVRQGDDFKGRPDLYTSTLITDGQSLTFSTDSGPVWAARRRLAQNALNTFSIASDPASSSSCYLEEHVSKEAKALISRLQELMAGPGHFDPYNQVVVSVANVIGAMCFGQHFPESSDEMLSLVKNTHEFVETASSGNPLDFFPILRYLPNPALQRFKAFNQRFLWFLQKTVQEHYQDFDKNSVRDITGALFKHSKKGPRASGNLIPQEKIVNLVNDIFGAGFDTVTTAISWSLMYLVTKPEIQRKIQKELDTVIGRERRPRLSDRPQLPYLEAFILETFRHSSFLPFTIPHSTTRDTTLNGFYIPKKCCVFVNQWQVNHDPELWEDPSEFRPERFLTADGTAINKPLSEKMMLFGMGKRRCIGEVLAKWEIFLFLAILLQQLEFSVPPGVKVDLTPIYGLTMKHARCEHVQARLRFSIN
The data set is described as follows: Competitive inhibition of CYP1A2 (unknown origin). Type of data set: ADME.

Data set [8] concerns the target T2, Progesterone receptor (Homo sapiens). The data set is described as follows: Agonist activity at PR-B (unknown origin) by transcriptional reporter assay.
Data set [9] is described as follows: Unbound fraction in mouse plasma. It counts as ADME, cell-free.
For data set [10], the target named is T2, Progesterone receptor (Homo sapiens). The experiment in a line: Antagonist activity at PR-A (unknown origin) by transcriptional reporter assay.
The target is the same in data set [11]. The experiment in a line: Antagonist activity at PR-B (unknown origin) by transcriptional reporter assay.
Data set [12] in a line: AUC (0 to 24 hrs) in nude mouse xenografted with tamoxifen-resistant human MCF7 cells at 100 mg/kg, po daily for 28 days measured on day 28 post last dose. Type of data set: ADME, organism-based. On the set-up: time < 24 hr, dose 100 mg/kg, route oral. To be noted: in vivo. The method in brief:
as §1

Active and inactive are the calls of the source. The calls are words filed in the database; no cut-off is given here. Some results are limits rather than exact numbers.

Sequence of Voltage-gated inwardly rectifying potassium channel KCNH2 (Q12809 whole entry): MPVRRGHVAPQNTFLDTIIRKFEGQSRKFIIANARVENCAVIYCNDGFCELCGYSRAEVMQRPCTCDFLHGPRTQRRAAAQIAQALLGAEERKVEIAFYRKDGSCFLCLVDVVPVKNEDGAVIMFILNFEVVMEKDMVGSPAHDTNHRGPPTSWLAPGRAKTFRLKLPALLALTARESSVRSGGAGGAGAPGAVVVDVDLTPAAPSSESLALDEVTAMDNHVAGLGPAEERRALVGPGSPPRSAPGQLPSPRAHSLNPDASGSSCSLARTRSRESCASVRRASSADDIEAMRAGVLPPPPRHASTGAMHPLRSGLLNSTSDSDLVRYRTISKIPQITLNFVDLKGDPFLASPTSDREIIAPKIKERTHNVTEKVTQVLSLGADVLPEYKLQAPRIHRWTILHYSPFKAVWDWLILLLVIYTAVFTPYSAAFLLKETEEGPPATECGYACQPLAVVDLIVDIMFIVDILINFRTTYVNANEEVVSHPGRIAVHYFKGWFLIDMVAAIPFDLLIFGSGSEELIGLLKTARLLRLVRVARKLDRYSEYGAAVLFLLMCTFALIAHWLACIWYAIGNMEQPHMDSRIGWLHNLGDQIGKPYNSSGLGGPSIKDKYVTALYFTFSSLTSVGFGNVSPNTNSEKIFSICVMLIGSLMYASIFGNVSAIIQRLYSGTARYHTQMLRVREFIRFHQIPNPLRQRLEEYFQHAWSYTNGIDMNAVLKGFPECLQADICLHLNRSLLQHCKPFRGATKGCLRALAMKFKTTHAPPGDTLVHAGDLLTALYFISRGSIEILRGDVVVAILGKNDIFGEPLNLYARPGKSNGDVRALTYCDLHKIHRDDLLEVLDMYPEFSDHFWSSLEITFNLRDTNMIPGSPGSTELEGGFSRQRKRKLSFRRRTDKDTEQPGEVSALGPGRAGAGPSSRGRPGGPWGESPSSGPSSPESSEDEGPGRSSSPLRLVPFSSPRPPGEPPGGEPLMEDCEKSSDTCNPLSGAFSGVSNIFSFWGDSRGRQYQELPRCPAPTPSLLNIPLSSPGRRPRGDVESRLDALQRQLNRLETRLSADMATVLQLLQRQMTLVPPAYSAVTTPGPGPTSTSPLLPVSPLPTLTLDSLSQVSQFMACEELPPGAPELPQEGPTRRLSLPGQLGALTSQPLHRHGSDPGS

In data set [1], `CC1=C(c2cccc(O)c2)[C@H](c2ccc(OCCN3CC(CF)C3)cc2)Oc2ccc(O)cc21` came in with a fCmax of 0.018 µg/mL. Moreover, in [2], the highest level (Cmax) was 950 ng/mL. The inhibition result in [3], in data set [10] and in data set [11] was “inactive” in each case. The IC50 in [4] was 4.6 µM; with MCF7 it was 0.0001 µM; at Cytochrome P450 2D6, > 10 µM; on Cytochrome P450 3A4 it was > 10 µM; at Cytochrome P450 1A2 it was > 10 µM. Moreover, the result in [5] and in data set [8] was inactive. In addition, the Activity result in [6] was “Non-Toxic”. Further, in [7], the bioavailability amounted to 10%. The compound also returned a Fu in data set [9] of 1.9%. The AUC at 24 h in data set [12] came to 6900 ng·h/mL.
